# Rows were chosen to be rich in hits. Some 1.5% of all compounds tested hit in one or more screens of this group.
# CSN inh = inhibitors of CSN-mediated cullin deneddylation, primary screen, biochemical, fluorescence polarization, uHTS; Purified CSN, SCF-Nedd8-OG deneddylation; inhibition, % at 12.5 µM; 360,000 compounds, 0.38% hits;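 active = pattern-corrected inhibition above about 35%, with an unprinted fluorescence ratio check between 0.5 and 1.5, limit read from the data, passing the limit was not always enough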;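 note: 0% = enzyme with substrate and 100% = substrate without enzyme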
#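 Assay system: purified human Csn5 enzyme expressed in HEK293T cells; Input: 0.24 nM Csn5 enzyme, final concentration; Reagent: 10 nM SCFSkp2-Nedd8OG; Compound dosing: 12.5 µM single point; Times: reaction 90 min, room temperature; Technique: fluorescence polarization readout.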
# HNF4A DNA FP = change in binding of human HNF4A to DNA, primary screen, biochemical, fluorescence polarization, FITC-DNA | 1 h | Hepatocyte nuclear factor 4-alpha (Homo sapiens), P41235 | 360,000 compounds, 0.3% hits | activity change, % at 10 µM; in the data active = activity change above about 30%, passing the limit was not always enough
# Target sequence (P41235 whole entry, looked up): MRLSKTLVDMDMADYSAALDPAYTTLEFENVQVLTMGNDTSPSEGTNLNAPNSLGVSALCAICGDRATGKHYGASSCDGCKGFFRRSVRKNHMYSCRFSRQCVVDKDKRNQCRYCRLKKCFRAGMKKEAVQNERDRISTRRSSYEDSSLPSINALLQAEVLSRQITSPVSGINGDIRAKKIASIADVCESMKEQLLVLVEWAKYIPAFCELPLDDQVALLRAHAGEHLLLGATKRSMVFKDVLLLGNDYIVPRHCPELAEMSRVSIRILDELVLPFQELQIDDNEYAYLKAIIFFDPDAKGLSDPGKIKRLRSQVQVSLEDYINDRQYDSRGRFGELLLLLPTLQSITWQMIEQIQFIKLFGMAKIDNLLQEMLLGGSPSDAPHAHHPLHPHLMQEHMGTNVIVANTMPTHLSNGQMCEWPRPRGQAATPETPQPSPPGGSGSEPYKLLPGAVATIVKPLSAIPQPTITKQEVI
# NR1D1 modulator = modulators of Rev-erb alpha DNA binding, primary screen, biochemical, FITC-DNA, fluorescence polarization, uHTS. AID 1259318, 2017. 370,000 compounds, 0.79% hits. Rev-erbα–FITC-DNA binding, 90 min. activity, % at 10 µM;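 active = activity above about 14%, limit read from the data; passing the limit was not always enough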;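 note: 0% = DMSO wells with 35 nM protein and 100% = DMSO wells with 750 nM protein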
# aDG glyco act = activators of alpha-DG glycosylation, primary screen, uHTS, Pro5-aDG cells, AlphaScreen; alpha-DG glycosylation AlphaScreen (IIH6); 0% Pro5, 100% B10-LARGE cell signal; 360,000 compounds, 0.22% hits; activation, % at 10 µM;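 active = activation of at least 8% versus controls, or a plate z-score of at least 8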;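 note: Pro5 are CHO cells carrying HIG-tagged alpha-DG that lacks glycosylation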
# aDG conf = alpha-DG glycosylation enhancers, retest, confirmation, single concentration, Pro5-aDG cells. activation, % at 10 µM (by protocol). AID 651671, 2012. 600 compounds, 17% hits. shares compounds with aDG glyco act. IIH6 AlphaLISA; scaled to LARGE-overexpressing B10 cells as 100%;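 active = activation of at least 7% in one or more replicates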;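 note: cells exposed to compound for two days before detection; 0% = DMSO-treated Pro5 cells and 100% = DMSO-treated B10-LARGE cells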
# * = called active by the depositor; x = no result given.
SMILES,CSN inh,HNF4A DNA FP,NR1D1 modulator,aDG glyco act,aDG conf
O=C1CCC2(CCC(c3ccccc3)CC2)N1CC[C@@H](O)c1ccccc1 (stereo partly drawn),x,x,-7,x,x
O=C(CSc1nnc(NC(=O)c2ccco2)s1)Nc1ccccc1Br,5,0,0,2.2*,0
Nc1nnc(-c2ccc([N+](=O)[O-])o2)s1,-6,-2,0,7.9*,4.0*
CCOC(=O)C1CCCN(S(=O)(=O)c2ccc(S(=O)(=O)N3CCCC3)cc2)C1 (stereo not drawn),1,2,-3,4.5*,0
CC(=O)Nc1ccc(NC(=O)CSCCc2ccccn2)cc1,4,2,0,4.5*,-1
CC(C)(C)c1ccc(-c2cc(N)n[nH]2)cc1,5,4,-1,9.7*,0
CCOC(=O)C(/C(N)=N/C(=O)Nc1ccccc1)=C(\C)O,-4,2,-5,2.9*,-1
CC(C)(C)c1ccc(/C=N/NC(=S)NCc2ccccc2)cc1,4,4,-9,0,x
Cc1cccc(S(=O)(=O)c2c(N)n(Cc3ccco3)c3nc4ccccc4nc23)c1,17,9,-1,21*,1
COc1ccc(-c2csc(NC(=O)c3cccc(N4C(=O)CCC4=O)c3)n2)cc1OC,3,0,12,0,x
COc1ccc(NC(C)C(=O)N/N=C/c2ccc([N+](=O)[O-])s2)cc1 (stereo not drawn),1,1,1,9.7*,3
O=C(CCN1C(=O)c2ccccc2C1=O)NCc1ccc(Cl)cc1,-1,-1,-5,2.7*,0
Cc1cc(C)nc(N/N=C/C2=C(N3CCOCC3)C(=C\c3ccc(Cl)cc3)/CC2)n1,12,6,2,0,x
Cc1cc(C)cc(N(CC(=O)NC2CCC(C)CC2)S(=O)(=O)c2cccs2)c1 (stereo not drawn),x,x,-6,x,x
CCOc1cc(/C=C2\SC(=S)N(NS(=O)(=O)c3ccc(C)cc3)C2=O)ccc1O,32,14,1,0,x
N#Cc1nc(-c2ccc(OCc3ccc(Cl)cc3)cc2)oc1N1CCC(C(N)=O)CC1,11,-2,-8,0,x
COC(=O)[C@]12C[C@H](CC(=O)NCc3cccc(C(F)(F)F)c3)C(=O)N(Cc3cccc4ccccc34)C1=C[C@H](C(C)(C)C)O[C@@H]2C,x,x,1,x,x
CCOC(=O)CC[C@H]1CC[C@]2(CCCN(S(=O)(=O)C3CCCCC3)C2)O1,x,x,2,x,x
COc1ccc([C@@H]2CC(=O)c3c(O)cc(O)cc3O2)cc1O,0,0,1,0,x
C/C(=N/NC(=O)c1cc(-c2cccc([N+](=O)[O-])c2)n[nH]1)c1cccc(O)c1,5,1,2,0,x
C=CC[C@@]1(c2ccc(Br)cc2OC)Oc2ccccc2-c2nccnc21,x,x,-5,x,x
Cc1cc(C)c(C(N)=O)c(Nc2cccc3ccccc23)n1,8,-3,-1,5.7*,0
CCOc1cc(/C=N/NC(=O)c2ccc(N(C)S(=O)(=O)c3ccccc3)cc2)ccc1OC,1,2,2,2.4*,-2
O=S(=O)(c1ccc(Cl)cc1)N1CCN(c2ncnc3sccc23)CC1,-3,10,-8,4.8*,1
N.N.O=C(O)C1(C(=O)O)CCC1.[Pt+2],x,x,7,x,x
SMILES,CSN inh,HNF4A DNA FP,NR1D1 modulator,aDG glyco act,aDG conf
Cc1ccc(N(CC(=O)NC(C)c2ccccc2)S(=O)(=O)c2c(C)n[nH]c2C)cc1 (stereo not drawn),0,-1,-2,5.6*,0
COc1ccc(C(C)=O)cc1COC(=O)CNC(=O)C1CCCCC1,4,4,-2,9.1*,0
OC1(c2ccc(OC(F)F)cc2)CSC(=Nc2cccnc2)N1C1CC1 (stereo not drawn),-1,1,9,6.9*,0
Cc1ccc(C2(c3noc(CN4CCC(c5ccncc5)CC4)n3)CCCC2)cc1,6,2,-4,6.0*,0
CCC1CCCCN1C(=O)CN1C(=O)c2ccccc2S1(=O)=O (stereo not drawn),-7,-2,1,3.3*,0
CC(=O)Nc1c2c3c(cccc3n(C)c1=O)C(=O)c1ccccc1-2,-50,-61,-3,0,x
Clc1ccc(-c2nc3c4ccccc4ccn3c2CC2CCCCC2)cc1,0,15,3,22*,3
O=C(OC12CCCN(C1)/C(=C/c1cccc(Cl)c1)C2)c1ccco1 (stereo not drawn),x,x,18,x,x
CCCN(CCC)C(=O)C1CCCN(S(=O)(=O)c2ccc3c(c2)oc(=O)n3C)C1 (stereo not drawn),-2,4,-5,8.0*,0
Cc1cccc(NC(=O)Nc2c(-c3ccc(C(F)(F)F)cc3)nc3ncccn23)c1,x,x,-4,x,x
C=CCNC(=S)N/N=C/c1ccc(C(C)(C)C)cc1,1,0,1,8.6*,2
CCN(CC)CCCN=Cc1c(-c2ccccc2)[nH]n(-c2nc3ccccc3s2)c1=O,0,1,2,0,x
CCCCc1c(-c2ccc(OC)c(OC)c2)ncn1CCc1ccccc1OC,0,0,8,14*,0
CCc1nc2ccc(C(=O)NC3CCN(Cc4ccccc4)CC3)cn2c1N(C)Cc1cc2ccccc2s1,-1,0,0,6.4*,11*
CC[C@@H](CCCc1ccc(F)cc1)CN(Cc1ccc(OC)cc1)S(=O)(=O)c1ccc(C)cc1,x,x,2,x,x
COc1ccc(C2N=C(c3ccccc3)NO2)cc1OC (stereo not drawn),2,3,-2,2.8*,0
CC(=O)O[C@]1(C(C)=O)CCC2C3C[C@H](C)C4=CC(=O)CC[C@]4(C)C3CC[C@@]21C (stereo partly drawn),x,x,2,x,x
Cc1cccc2cc(CN(CCCN(C)C)C(=S)NCCc3ccccc3)c(=O)[nH]c12,-1,1,2,4.7*,1
COc1ccc(CCNC(=O)c2cc3c(=O)n4ccccc4nc3n(CCN3CCOCC3)c2=N)cc1,-5,3,-4,8.1*,1
COC(=O)C1CN(Cc2ccc(Cl)cc2)CCS(=O)(=O)N1Cc1cn(Cc2ccccc2)nn1 (stereo not drawn),x,x,0,x,x
CCN1C(=O)/C(=C/c2cn(C)nc2C)SC1=S,5,0,-5,0,x
O=C(OC12CCCN(C1)/C(=C/c1ccc(Cl)cc1)C2)c1cccc(F)c1 (stereo not drawn),x,x,8,x,x
CCOC(=O)CC[C@H]1CC[C@]2(CCCN(C(=O)c3cccnc3)C2)O1,x,x,-3,x,x
O=C(CN1C(=O)c2ccccc2S1(=O)=O)NCCSCc1ccco1,-6,4,1,80*,0

# Assay outcomes deposited in PubChem BioAssay by Sanford-Burnham Center for Chemical Genomics.
